# Data as given in ChEMBL document CHEMBL3102857, “Synthesis and biological evaluation of 6H-pyrido[2',1':2,3]imidazo[4,5-c]isoquinolin-5(6H)-ones as antimitotic agents and inhibitors of tubulin polymerization” (Bioorg Med Chem, 2014).
# The source made the active and inactive calls. The calls are words filed in the database; no cut-off is given here.
# Experiments:
# HeLa [1] = experiment: Antiproliferative activity against human HeLa cells after 72 hrs by SRB assay; type: functional, cell-based
# Summary of the method: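 HeLa cells exposed to compound for 72 h, fixed with cold 10% TCA, stained with SRB in 1% acetic acid. Bound dye dissolved in 10 mM Tris-HCl and read at 515 nm. Inhibition % = [1 − (A515 treated/A515 control)] × 100. IC50 by Logit method, mean ± SD of at least three independent tests.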
# HeLa [2] = experiment: Cell cycle arrest in human HeLa cells assessed as accumulation at G2/M phase at 0.5 uM after 12 hrs by propidium iodide staining-based flow cytometric analysis (reference value: 3%); type: functional
# Summary of the method: (§1)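 Cells given 0.5 µM compound for 12 h, harvested, PBS-washed, fixed in cold 70% ethanol at 4 °C. Stained with propidium iodide ([…] as printed). DNA content analysed by flow cytometry for G0/G1, S and G2/M fractions.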
# HeLa [3] = experiment: Cell cycle arrest in human HeLa cells assessed as decrease in accumulation at G0/G1 phase at 0.5 uM after 12 hrs by propidium iodide staining-based flow cytometric analysis; type: functional; summary of the method: as §1
# HeLa [4] = experiment: Cell cycle arrest in human HeLa cells assessed as decrease in accumulation at S phase at 0.5 uM after 12 hrs by propidium iodide staining-based flow cytometric analysis; type: functional; summary of the method: as §1
# Tubulin (Homo sapiens) [5] = molecular target: T1, Tubulin (Homo sapiens) (UniProt P68371+Q9H4B7+P0DPH7+P68366+Q13509+Q71U36+P04350+Q3ZCM7+P07437+P68363+Q9BQE3+Q6PEY2+Q13885+Q9BVA1+Q9BUF5); experiment: Inhibition of tubulin polymerization (unknown origin) at 20 uM by spectrophotometric analysis; type: protein-complex assay
# Summary of the method: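 Purified tubulin combined with 20 µM compound on ice, then moved to 37 °C. Buffer: 80 mM PIPES pH 6.9, 0.5 mM EGTA, 2 mM MgCl2, 1 mM GTP. Polymerization followed by absorbance at 340 nm.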
# Tubulin (Homo sapiens) [6] = molecular target: T1, Tubulin (Homo sapiens); experiment: Displacement of [3H]-colchicine from tubulin (unknown origin) at 20 uM preincubated for 1 hr followed by radioligand addition measured after 30 mins by competitive binding assay; type: protein-complex assay
# HeLa [7] = experiment: Antimitotic activity against human HeLa cells assessed as disruption of mitotic spindle assembly at 0.5 uM after 12 hrs by DAPI staining-based immunofluorescence microscopic analysis; type: functional, cell-based
# Summary of the method: (§2)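 HeLa cells on glass coverslips, 0.5 µM compound for 12 h; fixed in 4% paraformaldehyde, permeabilized with 0.2% Triton X-100, blocked with 3% BSA. Stained with anti-α-tubulin (1:200) and Alexa Fluor 488 goat anti-mouse IgG (1:100), 1 h each, then DAPI. Imaged by fluorescence and confocal microscopy. Abnormal spindles scored as percentage of total mitotic cells.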
# HeLa [8] = experiment: Antimitotic activity against human HeLa cells assessed as multipolar mitotic spindle with disordered chromosome organization at 0.5 uM after 12 hrs by DAPI staining-based immunofluorescence microscopic analysis; type: functional, cell-based; summary of the method: as §2
SMILES,IC50 (HeLa [1]) [µM],inhibition (Tubulin (Homo sapiens) [5]) [%],inhibition (Tubulin (Homo sapiens) [6]) [%],further results
COc1ccc(CCCn2c(=O)c3ccccc3c3nc4ccccn4c32)cc1,> 10,,,
COc1ccc(Cn2c(=O)c3ccccc3c3nc4ccccn4c32)cc1,1.8,,,Activity (HeLa [2]): 4%; Activity (HeLa [3]): Active; Activity (HeLa [4]): Active
COc1ccc(CCn2c(=O)c3ccccc3c3nc4ccc(NCCN5CCOCC5)cn4c32)cc1,1.2,15,15,
COc1ccc(Cn2c(=O)c3ccccc3c3nc4ccccn4c32)c(OC)c1,2.24,,,
CCN(CC)CCNc1ccc2nc3c4ccccc4c(=O)n(CCc4ccc(OC)cc4)c3n2c1,2.28,18,20,
CC(=O)OCCn1c(=O)c2ccccc2c2nc3ccccn3c21,> 10,,,
CN(c1ccc(Cn2c(=O)c3ccccc3c3nc4ccccn4c32)cc1)S(C)(=O)=O,> 10,,,
COc1ccc(Cn2c(=O)c3ccccc3c3nc4ccc(Br)c(C)n4c32)cc1,> 10,,,
O=c1c2ccccc2c2nc3ccccn3c2n1Cc1ccco1,> 10,,,
CC[C@]1(O)C[C@H]2CN(CCc3c([nH]c4ccccc34)[C@@](C(=O)OC)(c3cc4c(cc3OC)N(C=O)[C@H]3[C@@](O)(C(=O)OC)[C@H](OC(C)=O)[C@]5(CC)C=CCN6CC[C@]43[C@@H]65)C2)C1 [VINCRISTINE],0.015,77,,
COc1ccc(CCn2c(=O)c3ccccc3c3nc4ccc(NCc5ccncc5)cn4c32)cc1,0.1,63,53,
COc1ccc(Cn2c(=O)c3ccccc3c3nc4cc(C)c(Br)cn4c32)cc1,> 10,,,
COC(=O)Cn1c(=O)c2ccccc2c2nc3ccccn3c21,> 10,,,
COc1ccc(CCn2c(=O)c3ccccc3c3nc4ccc(NCCCn5ccnc5)cn4c32)cc1,0.77,33,21,
O=c1c2ccccc2c2nc3ccccn3c2n1Cc1ccc(OC(F)(F)F)cc1,> 10,,,
COC(=O)CCn1c(=O)c2ccccc2c2nc3ccccn3c21,> 10,,,
COc1ccc(CCn2c(=O)c3ccccc3c3nc4ccccn4c32)cc1,0.07,76,74,Activity (HeLa [2]): 37%; Activity (HeLa [3]): Active; Activity (HeLa [4]): Active; Activity (HeLa [7]): Active; Activity (HeLa [8]): Active
COc1ccc(CCn2c(=O)c3ccccc3c3nc4ccc(NCc5ccccn5)cn4c32)cc1,0.24,27,22,
COc1ccc(Cn2c(=O)c3ccccc3c3nc4ccc(C)cn4c32)cc1,6.6,,,
COc1ccc(CCn2c(=O)c3ccccc3c3nc4ccc(NCCO)cn4c32)cc1,0.35,26,34,
COc1ccc(CCn2c(=O)c3ccccc3c3nc4ccc(-n5ccnc5)cn4c32)cc1,0.12,40,36,
COc1ccc(Cn2c(=O)c3ccccc3c3nc4c(C)cccn4c32)cc1,> 10,,,
COc1ccc(Cn2c(=O)c3ccccc3c3nc4cccc(C)n4c32)cc1,> 10,,,
COc1ccc(CCn2c(=O)c3ccccc3c3nc4ccc(NCc5cccnc5)cn4c32)cc1,0.06,74,78,Activity (HeLa [2]): 41%; Activity (HeLa [3]): Active; Activity (HeLa [4]): Active; Activity (HeLa [7]): Active; Activity (HeLa [8]): Active
O=c1c2ccccc2c2nc3ccccn3c2n1Cc1ccc2c(c1)OCO2,> 10,,,
COc1ccc(Cn2c(=O)c3ccccc3c3nc4ccccn4c32)cc1OC,> 10,,,
O=c1c2ccccc2c2nc3ccccn3c2n1CCc1ccc(O)cc1,> 10,,,
